Test: Toxicity liver stage against HepG2, at 10uM
Assay type: cell-based
Design: test concentration 10 uM, cell line HepG2-A16-CD81EGFP
Settings: human, HepG2-A16-CD81EGFP cells; read-out: INHIBITION
Procedure, shortened: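 Uninfected HepG2-A16-CD81EGFP cells, 3 × 10^3 per well, 1536-well, plated on prespotted compound at 10 μM final, parasite-free screening media added to match infected plates; puromycin 10 μM positive, DMSO 0.5% negative; run in parallel with 48 h PbLuc assay at 37 °C, 5% CO2; viability by CellTiter-Glo luminescence, normalized to controls.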

Row | Compound | cytotoxicity at 10 µM
1 | CN(C)C(=O)CSc1nnc(CCNC(=O)OC(C)(C)C)o1 | 13.7%
2 | COc1ccc(C2SC(C)=Nc3c2c(=O)[nH]n3C2CCCCC2)cc1O (stereo not drawn) | 1%
3 | O=C(NCC1(CO)CC1)c1cccc2ccccc12 | -12.5%
4 | CCOCC(=O)N1CCC(Oc2ccc(C(F)(F)F)cn2)CC1 | 11.7%
5 | O=C(NCC1CC1)C1CN(C(=O)c2cccc(Cl)c2)CC12CCOCC2 (stereo not drawn) | 1.18%
6 | CCn1nc(C)c2nc(C(C)C)nc(N(C)Cc3ccco3)c21 | 15.6%
7 | CCN(Cc1c(C)nn(CC)c1C)S(=O)(=O)c1cnn(C)c1 | 4.98%
8 | c1ccc(CCN2CCCC2c2cncc(Nc3nncs3)n2)cc1 (stereo not drawn) | 5.62%
9 | c1nnc(Nc2cncc(C3CCCN3CC3CC3)n2)s1 (stereo not drawn) | 3.01%
10 | CC(=O)N1CCN([C@@H]2CN(C(=O)c3ccccc3)C[C@H]2O)CC1 | -4.8%
11 | CN1CCN(c2ccccc2CNC(=O)CSC(F)(F)F)CC1 | 8.27%
12 | CC(NC(N)=O)C(=O)N(C)Cc1cccc(C(F)(F)F)c1 (stereo not drawn) | -5.14%
13 | O=C(Nc1cc(C(F)(F)F)c[nH]c1=O)C1CCNCC1 | 6.01%
14 | CC(C)(C)NC(=O)c1cnc(C(C)(C)C)s1 | 3.72%
15 | Cc1ccc(-c2nc(C(=O)N(C)CC(=O)N(C)C)cs2)c(C)c1 | -10.1%
16 | CC(C)N1CCC(N2CCOC3(CCCC3)C2)C1=O (stereo not drawn) | 1.56%
17 | CCNC(=O)NCC1(CN2CCOCC2)CCCCC1 | 6.73%
18 | O=C(COC1CCCCC1)N1CCN(C(=O)Cc2ccccn2)CC1 | -1.3%
19 | CS(=O)(=O)NCC1CCCN(c2ccc(C(F)(F)F)cn2)C1 (stereo not drawn) | -17.3%
20 | c1cc(C2CCN(Cc3nc(C4CC4)no3)CC2)[nH]n1 | 7.45%
21 | O=C(NS(=O)(=O)Cc1ccc(F)cc1)C1CCc2ccccc21 (stereo not drawn) | -13.1%

Row | Compound | cytotoxicity at 10 µM
22 | CCN(CC)Cc1ccc(C(=O)NC2CCc3ccccc32)o1 (stereo not drawn) | -3.97%
23 | COc1cc(C(C)=O)ccc1SCC(=O)Nc1cccc(C)n1 | 15.1%
24 | CCN(Cc1cccc(-c2ccncc2)c1)S(N)(=O)=O | -12.6%
25 | Cc1cc(=O)n(C)cc1NC(=O)Cc1ccc(C(F)(F)F)cc1 | -14%
26 | COc1ccc(Cl)cc1-c1cc(NC(=O)CNC(=O)C2CC2)[nH]n1 | -3.61%
27 | CCc1nc(CN2CCC(C(=O)N(C)C)CC2)cs1 | 3.05%
28 | c1n[nH]cc1CCCN1CCC(OC2CCCCC2)CC1 | 2.97%
29 | Cc1ncc(CNc2ccc(C(=O)NCc3ccco3)cc2C)s1 | -10.5%
30 | Cc1nc(C2CN(Cc3ccc(F)cc3Br)CCO2)no1 (stereo not drawn) | -4.75%
31 | O=C(CNC(=O)C1CC1)NCC1CCCC1 | 2.12%
32 | CC(C)CCOc1ccc(C(C)NC(=O)Cn2cccnc2=O)cc1 (stereo not drawn) | -4.24%
33 | COCc1nc2cc(NCc3ccc(C)o3)ccc2o1 | -9.41%
34 | COCCN1CCN(C(C)C(=O)Nc2ccnn2C(C)C)CC1 (stereo not drawn) | -8.83%
35 | Cc1cc(CN2CCN(C(=O)CCc3cccc(F)c3F)CC2)on1 | -6.16%
36 | Cc1cc(CNC2CCCN(c3cccnn3)C2)no1 (stereo not drawn) | -15%
37 | Cc1nn(C(C)C)c(C)c1NC(=O)c1ccccc1 | -11.7%
38 | COCc1ccccc1C(=O)NCCCN1CCCC1C(=O)N(C)C (stereo not drawn) | -14.5%
39 | CCNC(=O)[C@@H]1C[C@@H](N)CN1Cc1ccc2cccc(Cl)c2n1 | 12.9%
40 | CCN(Cc1noc(C2CCC2)n1)C(=O)CCc1cc2n(n1)CCNC2 | 10.5%
41 | CC1=C(C(=O)N(C)Cc2noc3c2CCCC3)C(C)NC(=O)N1 (stereo not drawn) | -0.844%
42 | CSCCC(O)C(=O)N1CCN(Cc2cccc(Cl)c2)CC1 (stereo not drawn) | 6.48%

Row | Compound | cytotoxicity at 10 µM
43 | Cc1cccc(-n2nc(CC(C)C)nc2CCC(=O)N(C)C)c1 | -9.61%
44 | COCCN(C)C[C@H]1C[C@H](CO)CN(C(=O)c2ccn(C)c(=O)c2)C1 | -2.75%
45 | CN(Cc1ccsc1)Cc1nc(-c2cnccn2)no1 | -0.164%
46 | Cc1n[nH]c(C)c1CCC(=O)N(C)Cc1cn[nH]c1-c1ccc(F)cc1 | 7.86%
47 | CC(Cn1cncn1)NCc1ccc2nonc2c1 (stereo not drawn) | 3.05%
48 | CN(Cc1ccsc1)Cc1ccc(C2CCCCO2)o1 (stereo not drawn) | -2.11%
49 | COCCN1CCc2onc(C(c3ccccc3)c3ccccc3)c2C1 | -7.35%
50 | Cn1ccnc1-c1nccn1C[C@@H]1CCCN2CCCC[C@H]12 | 2.68%
51 | CCc1cc(CN(C)C(=O)c2nnc(CN(C)C)o2)on1 | 1.77%
52 | O=C1N(C2CCOCC2)CCCC12CCN(c1ncccc1Cl)C2 (stereo not drawn) | -129%
53 | Cc1cccc(-c2nccn2-c2cccc(CC(=O)O)c2)n1 | 4.55%
54 | COc1cc(C(=O)N2Cc3cnc(C(C)(C)C)nc3C2)ccn1 | 2.03%
55 | Cc1nc(N2CCOc3ccc(CO)cc3C2)c2nc(C)oc2n1 | 7.91%
56 | Cc1cccc(C(C(=O)N2CC(c3ccncc3)C2)N(C)C)c1 (stereo not drawn) | -8.29%
57 | CSc1ccccc1C(=O)Nc1ccc(OC2CCN(C)CC2)cc1 | 3.39%
58 | O=C(CSCC1CC1)N1CCc2[nH]nc(COc3ccccc3)c2C1 | -7.01%
59 | COC(=O)NCC(=O)N1CCCCC1c1nc2cc(F)ccc2[nH]1 (stereo not drawn) | -1.41%
60 | CC(Cn1cncn1)NC1CCN(Cc2cccc(O)c2)CC1 (stereo not drawn) | 2.64%
61 | CC(C)Oc1cc(N2C[C@@H](C)O[C@@H](C)C2)nc(N)n1 | -9.15%
62 | Cc1nc(N2CCN(C(=O)C(C)(C)C)CC2)cc(-n2cnc(C)c2C)n1 | -23.2%
63 | Cc1nc(C(=O)N2CCC(Cc3cnc4[nH]ccc4c3)C2)co1 (stereo not drawn) | 9.36%

Row | Compound | cytotoxicity at 10 µM
64 | Fc1cc(CN2CCCC2Cn2cncn2)c2ncccc2c1 (stereo not drawn) | -14.1%
65 | Cc1cnn(C2CCCN(C(=O)Cc3ccc(C)s3)C2)c1 (stereo not drawn) | -13.4%
66 | Cc1ccc(N2CCCC(NCc3nnc(-c4ccco4)o3)C2)nn1 (stereo not drawn) | -9.07%
67 | COc1cccc(CNCC2CN(C)CCO2)c1 (stereo not drawn) | -15.2%
68 | Cn1cnnc1C1CCN(C(=O)CCOc2ccc(Cl)cc2)CC1 | -8.94%
69 | CC(c1ccc(F)cc1)N1CCN(Cc2nccn2C)CC1 (stereo not drawn) | -25.7%
70 | O=C(NCc1ccco1)N(CCCO)C1CCCc2ccccc21 (stereo not drawn) | -9.53%
71 | CCOc1ccc(NC(=O)N(C)Cc2cnn(C)c2)c(C)c1 | -9.63%
72 | CC(C)n1nc2c(cc1=O)CN(CCCN1CCCC1=O)CC2 | -8.08%
73 | Cc1cc(C(=O)NC(COCC(C)C)c2ccco2)no1 (stereo not drawn) | -8.71%
74 | O=C(NCc1nncn1-c1ccccc1)C1CCCC1 | -11.5%
75 | O=C(NCC(=O)N1CCCC(n2cncn2)C1)OCc1ccccc1 (stereo not drawn) | -13.5%
76 | CN1N=C(C(=O)N2CCCC(n3cccn3)C2)CCC1=O (stereo not drawn) | -19%
77 | Cc1nc(CNC(=O)NCC(O)c2ccc(F)cc2F)cs1 (stereo not drawn) | 6.5%
78 | c1ccc2cc(OCCN3CCn4c(nnc4C4CC4)C3)ccc2c1 | 5.49%
79 | O=C(Nc1ccccc1F)N1CCN(Cc2noc(C3CC3)n2)CC1 | -0.144%
80 | COc1cc(C(=O)N2CCC(c3n[nH]c(C4CC4)n3)CC2)ccc1C | 3.37%
81 | CN(Cc1nc(N)c2ccccc2n1)CC1CCCN1c1cccnn1 (stereo not drawn) | -1.4%
82 | Cc1ccc(CN2CCC3(CC(=O)N(c4cccc(F)c4)C3)C2)o1 (stereo not drawn) | -140%
83 | O=C(c1ccnnc1)N1C[C@@H]2OCCN(CCN3CCCC3)[C@@H]2C1 | 4.22%
